ChEMBL document CHEMBL3425427, “Pyrido[4,3-e][1,2,4]triazolo[4,3-a]pyrazines as Selective, Brain Penetrant Phosphodiesterase 2 (PDE2) Inhibitors” (ACS Med Chem Lett, 2015)
Converted amounts (≈) assume the structure as drawn. One block for each molecule: values may come before it.

Experiments:
[1] = Ratio of drug level in brain to plasma of Sprague-Dawley rat at 10 mg/kg, sc after 1 hr; assay type: ADME, organism-based; design: dose 10 mg/kg, route subcutaneous; conditions: read-out: BPR
Outline: (§1)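 Fed male Sprague-Dawley rats, n = 2 per time point, given 10 mg/kg s.c. in 20% HPβCD at pH 3.5−4. Brain and plasma levels taken 1 h after dosing; brain-to-plasma ratio computed from these.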

[2] = Drug level in Sprague-Dawley rat brain homogenates at 10 mg/kg, sc after 1 hr; assay type: ADME, organism-based; design: dose 10 mg/kg, route subcutaneous; conditions: read-out: Drug uptake; outline: as §1
[3] = Unbound fraction in Sprague-Dawley rat brain homogenates at 10 mg/kg, sc after 5 hrs at 37 degC by rapid equilibrium dialysis; assay type: ADME, organism-based; design: dose 10 mg/kg, route subcutaneous; conditions: brain homogenate
Outline: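 Unbound fraction measured in rat brain homogenate by rapid equilibrium dialysis, 5 h incubation at 37 °C.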

Rattus norvegicus [4] = assay: In vivo PDE2 occupancy in Wistar rat assessed as inhibition of specific binding of [3H]-4-((1-(5-butoxypyridin-3-yl)-4-methyl-[1,2,4]triazolo[4,3-a]quinoxalin-8-yl)methyl)morpholine radiotracer at 10 mg/kg, sc and pre-treated with 2.5 mg/kg, sc PDE10 inhibitor MP10; assay type: functional
[5] = Drug metabolism in human liver microsomes at 1 uM incubated for 15 mins at 37 degC; assay type: ADME; conditions: read-out: Drug metabolism
Outline: (§2)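 Compound at 1 μM incubated 15 min at 37 °C with human or rat liver microsomes; read-out is percent metabolized.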

[6] = Drug metabolism in rat liver microsomes at 1 uM incubated for 15 mins at 37 degC; assay type: ADME; conditions: read-out: Drug metabolism; outline: as §2
[7] = molecular target: T1, cAMP and cAMP-inhibited cGMP 3',5'-cyclic phosphodiesterase 10A (Rattus norvegicus, UniProt Q9QYJ6); assay: Inhibition of 6-His-tagged rat recombinant PDE10A expressed in Sf9 cells using [3H]cAMP incubated for 60 mins by scintillation proximity assay
T1 sequence (Q9QYJ6 whole entry): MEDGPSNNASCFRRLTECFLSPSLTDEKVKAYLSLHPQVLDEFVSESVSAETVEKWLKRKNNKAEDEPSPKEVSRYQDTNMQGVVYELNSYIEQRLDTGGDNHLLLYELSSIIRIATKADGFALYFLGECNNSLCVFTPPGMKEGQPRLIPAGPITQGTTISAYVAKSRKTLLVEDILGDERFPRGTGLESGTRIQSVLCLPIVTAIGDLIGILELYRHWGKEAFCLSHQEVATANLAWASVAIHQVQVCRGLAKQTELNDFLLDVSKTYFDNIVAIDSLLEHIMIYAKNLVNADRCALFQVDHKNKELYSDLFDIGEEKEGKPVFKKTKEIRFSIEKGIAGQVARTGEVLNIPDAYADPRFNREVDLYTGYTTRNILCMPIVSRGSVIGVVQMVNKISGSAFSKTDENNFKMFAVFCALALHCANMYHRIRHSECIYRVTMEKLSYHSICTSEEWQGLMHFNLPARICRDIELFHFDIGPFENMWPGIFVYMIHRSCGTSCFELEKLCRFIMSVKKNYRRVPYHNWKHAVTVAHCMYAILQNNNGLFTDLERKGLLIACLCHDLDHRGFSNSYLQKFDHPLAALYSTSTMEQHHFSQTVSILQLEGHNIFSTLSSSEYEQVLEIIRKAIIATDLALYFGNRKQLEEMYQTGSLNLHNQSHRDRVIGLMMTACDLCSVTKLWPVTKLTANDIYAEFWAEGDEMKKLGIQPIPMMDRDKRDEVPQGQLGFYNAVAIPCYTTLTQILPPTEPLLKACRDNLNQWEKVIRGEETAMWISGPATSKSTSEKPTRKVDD

[8] = molecular target: High affinity 3',5'-cyclic-AMP phosphodiesterase 7A (Homo sapiens, UniProt Q13946); assay: Inhibition of 6-His-tagged human recombinant PDE7A1 expressed in Sf9 cells by scintillation proximity assay
[9] = molecular target: High affinity cGMP-specific 3',5'-cyclic phosphodiesterase 9A (Homo sapiens, UniProt O76083); assay: Inhibition of 6-His-tagged human recombinant PDE9A1 expressed in Sf9 cells by scintillation proximity assay
Chain of High affinity cGMP-specific 3',5'-cyclic phosphodiesterase 9A (O76083 whole entry): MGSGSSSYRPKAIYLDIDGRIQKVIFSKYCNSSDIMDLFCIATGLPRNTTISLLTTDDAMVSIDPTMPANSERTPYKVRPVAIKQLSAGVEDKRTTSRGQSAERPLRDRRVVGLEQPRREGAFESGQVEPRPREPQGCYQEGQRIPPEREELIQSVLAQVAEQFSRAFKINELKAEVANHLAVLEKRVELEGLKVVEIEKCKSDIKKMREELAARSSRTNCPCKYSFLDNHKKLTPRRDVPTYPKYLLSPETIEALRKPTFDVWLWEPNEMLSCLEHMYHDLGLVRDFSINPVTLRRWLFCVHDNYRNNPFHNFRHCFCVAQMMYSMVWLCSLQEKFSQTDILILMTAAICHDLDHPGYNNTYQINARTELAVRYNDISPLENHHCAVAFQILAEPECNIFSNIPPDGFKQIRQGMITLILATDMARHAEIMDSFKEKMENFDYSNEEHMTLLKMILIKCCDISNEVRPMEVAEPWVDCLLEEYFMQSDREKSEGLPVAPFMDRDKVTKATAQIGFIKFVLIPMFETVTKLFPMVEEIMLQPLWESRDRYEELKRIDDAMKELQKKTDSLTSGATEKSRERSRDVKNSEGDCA

[10] = Solubility in pH 7.4 buffer; assay type: physicochemical
[11] = molecular target: cGMP-inhibited 3',5'-cyclic phosphodiesterase 3B (Homo sapiens, UniProt Q13370); assay: Inhibition of human PDE3B by scintillation proximity assay
Chain of cGMP-inhibited 3',5'-cyclic phosphodiesterase 3B (Q13370 whole entry): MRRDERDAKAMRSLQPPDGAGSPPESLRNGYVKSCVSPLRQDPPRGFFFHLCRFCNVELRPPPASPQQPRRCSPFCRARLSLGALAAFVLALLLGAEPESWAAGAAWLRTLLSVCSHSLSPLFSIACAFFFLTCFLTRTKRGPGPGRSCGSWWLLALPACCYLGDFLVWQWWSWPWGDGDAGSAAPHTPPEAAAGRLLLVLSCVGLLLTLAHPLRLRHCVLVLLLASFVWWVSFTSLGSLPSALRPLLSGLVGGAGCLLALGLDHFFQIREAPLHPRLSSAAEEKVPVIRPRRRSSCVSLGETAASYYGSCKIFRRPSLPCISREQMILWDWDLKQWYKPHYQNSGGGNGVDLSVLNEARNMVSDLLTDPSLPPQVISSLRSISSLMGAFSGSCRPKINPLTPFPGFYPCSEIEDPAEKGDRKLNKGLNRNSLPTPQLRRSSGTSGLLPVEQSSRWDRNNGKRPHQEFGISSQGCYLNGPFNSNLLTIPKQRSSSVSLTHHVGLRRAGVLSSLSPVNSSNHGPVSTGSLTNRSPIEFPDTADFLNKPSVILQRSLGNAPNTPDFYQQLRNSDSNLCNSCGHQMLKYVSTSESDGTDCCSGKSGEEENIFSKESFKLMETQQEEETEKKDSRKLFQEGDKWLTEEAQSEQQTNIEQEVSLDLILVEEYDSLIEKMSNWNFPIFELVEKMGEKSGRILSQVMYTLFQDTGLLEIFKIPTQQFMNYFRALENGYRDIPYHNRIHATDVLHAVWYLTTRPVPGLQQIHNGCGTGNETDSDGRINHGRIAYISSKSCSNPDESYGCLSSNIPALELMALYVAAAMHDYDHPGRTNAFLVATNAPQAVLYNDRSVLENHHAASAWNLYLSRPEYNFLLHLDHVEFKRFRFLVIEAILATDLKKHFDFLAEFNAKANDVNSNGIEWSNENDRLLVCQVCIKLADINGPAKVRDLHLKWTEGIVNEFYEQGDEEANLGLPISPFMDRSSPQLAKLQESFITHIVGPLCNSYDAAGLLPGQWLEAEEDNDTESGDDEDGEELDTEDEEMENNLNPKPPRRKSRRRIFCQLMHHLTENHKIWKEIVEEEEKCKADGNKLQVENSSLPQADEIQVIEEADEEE

CYP3A4 = CYP3A4 (Homo sapiens, UniProt P08684); assay: Inhibition of CYP3A4 (unknown origin) at 5 uM; assay type: ADME
Chain of CYP3A4 (P08684 whole entry): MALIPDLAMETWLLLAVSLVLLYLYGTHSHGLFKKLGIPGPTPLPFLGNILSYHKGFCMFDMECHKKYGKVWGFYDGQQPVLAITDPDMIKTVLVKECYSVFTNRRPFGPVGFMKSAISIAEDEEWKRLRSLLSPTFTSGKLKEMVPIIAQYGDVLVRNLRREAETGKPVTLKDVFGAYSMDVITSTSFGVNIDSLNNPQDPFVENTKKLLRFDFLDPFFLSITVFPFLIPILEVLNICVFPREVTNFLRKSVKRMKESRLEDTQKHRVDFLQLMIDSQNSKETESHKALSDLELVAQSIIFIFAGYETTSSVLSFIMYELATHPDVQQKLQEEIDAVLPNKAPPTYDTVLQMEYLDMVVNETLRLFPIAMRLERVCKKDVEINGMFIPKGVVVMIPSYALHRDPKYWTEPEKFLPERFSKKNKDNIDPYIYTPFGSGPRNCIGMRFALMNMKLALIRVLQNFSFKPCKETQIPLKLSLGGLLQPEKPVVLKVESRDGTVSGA

Rattus norvegicus [12] = assay: In vivo PDE2 occupancy in Wistar rat assessed as inhibition of specific binding of [3H]-4-((1-(5-butoxypyridin-3-yl)-4-methyl-[1,2,4]triazolo[4,3-a]quinoxalin-8-yl)methyl)morpholine radiotracer and pre-treated with 2.5 mg/kg, sc PDE10 inhibitor MP10
Phosphodiesterase 6 = assay: Inhibition of human PDE6AB by scintillation proximity assay; assay type: protein assay
[13] = Volume of distribution at steady state in Sprague-Dawley rat at 2.5 mg/kg, iv; assay type: ADME, organism-based; design: dose 2.5 mg/kg, route intravenous; conditions: in vivo, read-out: Vdss
Outline: (§3)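 Male Sprague-Dawley rats, fed; n = 3 per time point. Dosed 2.5 mg/kg i.v. or 10 mg/kg p.o.; plasma PK parameters derived from both routes.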

Salmonella typhimurium = assay: Genotoxicity in Salmonella typhimurium at 125 ug/ml by AMES-2 test; assay type: toxicity, organism-based; conditions: salmonella enterica subsp. enterica serovar typhimurium
Outline: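 Colorimetric AMESII bacterial mutagenicity kit, adapted; compound tested at 125 μg/mL.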

[14] = Drug formulatability in 20% HPbetaCD at pH >3.5 buffer; assay type: physicochemical; conditions: 20% HPbetaCD in buffer at pH >3.5; read-out: Activity
[15] = molecular target: Dual specificity calcium/calmodulin-dependent 3',5'-cyclic nucleotide phosphodiesterase 1A (Homo sapiens, UniProt P54750); assay: Inhibition of human PDE1A by scintillation proximity assay
Chain of Dual specificity calcium/calmodulin-dependent 3',5'-cyclic nucleotide phosphodiesterase 1A (P54750 whole entry): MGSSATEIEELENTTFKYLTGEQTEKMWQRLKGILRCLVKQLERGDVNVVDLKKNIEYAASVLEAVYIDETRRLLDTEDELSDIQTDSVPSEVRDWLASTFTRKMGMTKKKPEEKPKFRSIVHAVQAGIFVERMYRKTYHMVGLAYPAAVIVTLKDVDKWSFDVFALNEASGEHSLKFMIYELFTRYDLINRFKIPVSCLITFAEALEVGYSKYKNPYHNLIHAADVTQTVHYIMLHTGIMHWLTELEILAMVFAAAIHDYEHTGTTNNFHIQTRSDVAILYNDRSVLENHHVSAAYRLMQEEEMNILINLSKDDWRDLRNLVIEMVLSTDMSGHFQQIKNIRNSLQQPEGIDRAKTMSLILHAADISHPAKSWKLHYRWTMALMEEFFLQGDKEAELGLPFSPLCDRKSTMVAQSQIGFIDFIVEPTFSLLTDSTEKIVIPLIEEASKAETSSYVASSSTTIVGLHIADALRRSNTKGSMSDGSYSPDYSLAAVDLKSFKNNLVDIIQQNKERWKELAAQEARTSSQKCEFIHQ

CYP1A2 = molecular target: T2, CYP1A2 (Homo sapiens, UniProt P05177); assay: Inhibition of CYP1A2 (unknown origin) at 5 uM; assay type: ADME
T2 sequence (P05177 whole entry): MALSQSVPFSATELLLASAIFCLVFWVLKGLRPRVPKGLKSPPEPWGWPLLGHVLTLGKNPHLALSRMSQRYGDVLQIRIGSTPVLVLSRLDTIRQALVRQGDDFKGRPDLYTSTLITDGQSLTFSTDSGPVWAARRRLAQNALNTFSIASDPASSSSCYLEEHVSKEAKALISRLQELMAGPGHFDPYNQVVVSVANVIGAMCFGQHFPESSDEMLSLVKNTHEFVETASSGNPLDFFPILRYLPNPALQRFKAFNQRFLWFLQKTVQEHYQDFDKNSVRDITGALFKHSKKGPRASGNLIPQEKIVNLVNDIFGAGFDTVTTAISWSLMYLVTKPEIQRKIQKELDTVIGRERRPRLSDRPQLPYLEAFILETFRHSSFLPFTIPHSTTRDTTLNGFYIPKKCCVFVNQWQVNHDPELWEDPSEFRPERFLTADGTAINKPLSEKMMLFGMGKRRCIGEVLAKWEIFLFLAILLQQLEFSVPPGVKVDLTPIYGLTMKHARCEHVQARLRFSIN

[16] = molecular target: Dual 3',5'-cyclic-AMP and -GMP phosphodiesterase 11A (Homo sapiens, UniProt Q9HCR9); assay: Inhibition of full length human PDE11A4 expressed in HEK cells by scintillation proximity assay; design: species or system HEK293
Chain of Dual 3',5'-cyclic-AMP and -GMP phosphodiesterase 11A (Q9HCR9 whole entry): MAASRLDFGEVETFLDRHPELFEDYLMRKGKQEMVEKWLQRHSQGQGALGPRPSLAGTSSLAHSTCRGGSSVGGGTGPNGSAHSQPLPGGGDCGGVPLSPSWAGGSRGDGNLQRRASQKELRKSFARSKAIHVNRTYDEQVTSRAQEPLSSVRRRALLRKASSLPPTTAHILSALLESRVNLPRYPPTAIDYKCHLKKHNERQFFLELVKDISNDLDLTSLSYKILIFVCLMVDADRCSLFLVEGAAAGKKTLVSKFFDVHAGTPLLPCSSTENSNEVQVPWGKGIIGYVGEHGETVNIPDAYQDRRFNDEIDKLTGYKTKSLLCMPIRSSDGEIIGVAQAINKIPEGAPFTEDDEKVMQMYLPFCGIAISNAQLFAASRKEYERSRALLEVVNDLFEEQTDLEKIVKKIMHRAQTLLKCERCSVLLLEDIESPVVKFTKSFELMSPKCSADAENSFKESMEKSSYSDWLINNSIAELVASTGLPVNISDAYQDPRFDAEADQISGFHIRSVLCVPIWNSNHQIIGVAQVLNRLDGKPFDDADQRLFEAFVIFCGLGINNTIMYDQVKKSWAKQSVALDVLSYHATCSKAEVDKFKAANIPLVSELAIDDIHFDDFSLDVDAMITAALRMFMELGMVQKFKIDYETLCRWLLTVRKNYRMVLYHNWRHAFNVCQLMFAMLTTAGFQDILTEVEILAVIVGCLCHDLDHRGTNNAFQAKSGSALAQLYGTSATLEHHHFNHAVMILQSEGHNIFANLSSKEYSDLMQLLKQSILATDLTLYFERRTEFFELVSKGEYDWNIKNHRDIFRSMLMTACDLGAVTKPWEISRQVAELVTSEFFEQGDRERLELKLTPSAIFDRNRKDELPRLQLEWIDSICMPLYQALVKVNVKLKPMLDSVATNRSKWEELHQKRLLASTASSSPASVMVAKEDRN

[17] = Oral bioavailability in Sprague-Dawley rat at 10 mg/kg; assay type: ADME, organism-based; conditions: in vivo; outline: as §3
[18] = Tmax in Sprague-Dawley rat at 10 mg/kg, po; assay type: ADME, organism-based; design: dose 10 mg/kg, route oral; conditions: in vivo; outline: as §3
[19] = Dissociation constant, pKa of the compound; assay type: physicochemical
[20] = Half life in Sprague-Dawley rat at 2.5 mg/kg, iv; assay type: ADME, organism-based; design: dose 2.5 mg/kg, route intravenous; conditions: in vivo; outline: as §3
[21] = Kinetic solubility in pH 7.4 buffer incubated for 4 hrs; assay type: physicochemical; conditions: read-out: Kinetic_solubility
[22] = Cmax in Sprague-Dawley rat at 10 mg/kg, po; assay type: ADME, organism-based; design: dose 10 mg/kg, route oral; conditions: in vivo; outline: as §3
[23] = molecular target: 3',5'-cyclic-AMP phosphodiesterase 4D (Homo sapiens, UniProt Q08499); assay: Inhibition of 6-His-tagged human recombinant PDE4D3 expressed in Sf9 cells by scintillation proximity assay
[24] = AUC (0 to infinity) in Sprague-Dawley rat at 10 mg/kg, po; assay type: ADME, organism-based; design: time infinity, dose 10 mg/kg, route oral; conditions: plasma
[25] = Dissociation constant, pKa of the compound at 25 degC by potentiometric titration method; assay type: physicochemical
[26] = Half life in Sprague-Dawley rat at 10 mg/kg, po; assay type: ADME, organism-based; design: dose 10 mg/kg, route oral; conditions: in vivo; outline: as §3
CYP2D6 = CYP2D6 (Homo sapiens, UniProt P10635); assay: Inhibition of CYP2D6 (unknown origin) at 5 uM; assay type: ADME
Chain of CYP2D6 (P10635 whole entry): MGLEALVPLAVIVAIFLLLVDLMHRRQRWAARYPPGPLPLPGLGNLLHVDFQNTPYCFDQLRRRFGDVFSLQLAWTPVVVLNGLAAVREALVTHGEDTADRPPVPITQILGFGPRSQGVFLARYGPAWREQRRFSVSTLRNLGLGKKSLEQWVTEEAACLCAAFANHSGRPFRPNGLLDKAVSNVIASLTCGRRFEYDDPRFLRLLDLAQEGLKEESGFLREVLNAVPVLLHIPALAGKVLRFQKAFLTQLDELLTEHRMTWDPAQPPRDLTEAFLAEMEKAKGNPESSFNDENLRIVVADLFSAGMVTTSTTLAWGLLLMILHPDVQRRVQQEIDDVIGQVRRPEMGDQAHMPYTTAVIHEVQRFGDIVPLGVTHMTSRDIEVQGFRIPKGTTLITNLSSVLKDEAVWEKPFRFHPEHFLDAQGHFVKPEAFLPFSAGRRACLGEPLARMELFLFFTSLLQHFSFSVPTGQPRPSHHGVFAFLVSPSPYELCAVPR

[27] = Clearance in Sprague-Dawley rat at 2.5 mg/kg, iv; assay type: ADME, organism-based; design: dose 2.5 mg/kg, route intravenous; conditions: in vivo; outline: as §3
[28] = Solubility in pH 3.9 buffer with 20% HPbetaCD; assay type: physicochemical
[29] = Initial plasma concentration in Sprague-Dawley rat at 2.5 mg/kg, iv; assay type: ADME, organism-based; design: dose 2.5 mg/kg, route intravenous; outline: as §3
[30] = molecular target: cGMP-specific 3',5'-cyclic phosphodiesterase (Homo sapiens, UniProt O76074); assay: Inhibition of 6-His-tagged human recombinant PDE5A3 expressed in Sf9 cells by scintillation proximity assay
CYP2C19 = CYP2C19 (Homo sapiens, UniProt P33261); assay: Inhibition of CYP2C19 (unknown origin) at 5 uM; assay type: ADME
Chain of CYP2C19 (P33261 whole entry): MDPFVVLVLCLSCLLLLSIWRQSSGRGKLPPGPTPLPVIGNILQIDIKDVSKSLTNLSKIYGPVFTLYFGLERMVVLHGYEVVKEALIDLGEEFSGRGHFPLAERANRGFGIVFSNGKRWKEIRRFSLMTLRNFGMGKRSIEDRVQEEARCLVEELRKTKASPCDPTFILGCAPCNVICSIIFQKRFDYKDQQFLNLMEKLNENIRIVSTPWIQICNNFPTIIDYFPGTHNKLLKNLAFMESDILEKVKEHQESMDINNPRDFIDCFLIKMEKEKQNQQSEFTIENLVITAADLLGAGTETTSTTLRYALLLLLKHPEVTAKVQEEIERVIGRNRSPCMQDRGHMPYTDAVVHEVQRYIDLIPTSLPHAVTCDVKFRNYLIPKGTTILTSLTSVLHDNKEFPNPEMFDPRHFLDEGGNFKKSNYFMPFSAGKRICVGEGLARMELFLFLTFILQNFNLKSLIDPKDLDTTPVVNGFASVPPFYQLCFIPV

[31] = Apparent volume of distribution in Sprague-Dawley rat at 2.5 mg/kg, iv; assay type: ADME, organism-based; design: dose 2.5 mg/kg, route intravenous; conditions: in vivo, read-out: Vz; outline: as §3
CYP2C9 = CYP2C9 (Homo sapiens, UniProt P11712); assay: Inhibition of CYP2C9 (unknown origin) at 5 uM; assay type: ADME
[32] = AUC (0 to infinity) in Sprague-Dawley rat at 2.5 mg/kg, iv; assay type: ADME, organism-based; design: dose 2.5 mg/kg, route intravenous, time infinity; conditions: plasma

Kp at 1 h [1]: 0.61 | concentration at 1 h [2]: 789 ng/g | fraction unbound at 5 h [3]: > 0.3 | metabolised at 0.25 h, 1 µM [5]: 6% | metabolised at 0.25 h, 1 µM [6]: 46%
SMILES: CCCCOc1cncc(-c2nnc3c(C)nc4ccncc4n23)c1
Occ (Rattus norvegicus [4]): 23%

Kp at 1 h [1]: 0.98 | concentration at 1 h [2]: 895 ng/g | IC50 [7]: 3.89 µM | fraction unbound at 5 h [3]: 0.1 | metabolised at 0.25 h, 1 µM [5]: 78% | metabolised at 0.25 h, 1 µM [6]: 98%
SMILES: CCCOCc1ccc(Cl)c(-c2nnc3c(C)nc4ccncc4n23)c1

IC50 [7]: 6.03 µM | metabolised at 0.25 h, 1 µM [5]: 57% | metabolised at 0.25 h, 1 µM [6]: 98%
SMILES: Cc1nc2ccncc2n2c(-c3cc(COC(C)C)ccc3Cl)nnc12

IC50 [8]: > 10 µM | IC50 [9]: > 10 µM | Kp at 1 h [1]: 0.65 | solubility [10]: > 1000 µM | IC50 [11]: > 10 µM | inhibition at 5 µM (CYP3A4): < 50% | IC50 (Phosphodiesterase 6): > 10 µM | Vd [13]: 1.02 L/kg | solubility [14]: 4000 µg/mL (≈ 13.5 mM) | IC50 [15]: > 10 µM | inhibition at 5 µM (CYP1A2): < 50% | IC50 [16]: 6.92 µM | bioavailability [17]: 100% | Tmax [18]: 1.17 h | concentration at 1 h [2]: 2730 ng/g | pKa [19]: 2.7 | fraction unbound at 5 h [3]: > 0.3 | metabolised at 0.25 h, 1 µM [5]: 7% | half-life [20]: 0.47 h | solubility kinetic at 4 h [21]: > 1000 µM | Cmax [22]: 997 ng/mL | IC50 [23]: 5.89 µM | AUC(0-inf) [24]: 4230 ng·h/mL | pKa [25]: 2.7 | half-life [26]: 2.36 h | inhibition at 5 µM (CYP2D6): < 50% | clearance [27]: 38.7 mL/min/kg | solubility [28]: 4000 µg/mL (≈ 13.5 mM) | C0 [29]: 3020 ng/mL | IC50 [30]: > 10 µM | metabolised at 0.25 h, 1 µM [6]: 13% | inhibition at 5 µM (CYP2C19): < 50% | Vd [31]: 1.61 L/kg | inhibition at 5 µM (CYP2C9): < 50% | AUC(0-inf) [32]: 1040 ng·h/mL
SMILES: Cc1nc2ccncc2n2c(-c3ccccc3Cl)nnc12
ED50 (Rattus norvegicus [12]): 21 mg/kg | Activity (Salmonella typhimurium): Non-toxic

IC50 [7]: > 10 µM | metabolised at 0.25 h, 1 µM [5]: 14% | metabolised at 0.25 h, 1 µM [6]: 53%
SMILES: Cc1nc2ccncc2n2c(-c3cc(N4CCOCC4)ccc3Cl)nnc12
